This note sets out measurements from ChEMBL document CHEMBL2163305, “Nanomolar potency and metabolically stable inhibitors of kidney urea transporter UT-B” (J Med Chem, 2012).

Structures are written as SMILES.

The nature of data set [1]: Metabolic stability in rat liver microsomes assessed as compound remaining at 5 uM after 30 mins. As to conditions: read-out: Stability. The data set is classed as ADME, Microsome.
Data set [2] is described as follows: Half life in rat liver microsomes at 5 uM. The data set is classed as ADME, Microsome. A general note: Microsomes from liver hold many membrane-bound enzymes, among them those of drug oxidation.
Data set [3] deals with Blood. As to the kind of experiment: Drug uptake in mouse blood at 200 ug, ip at 6 hrs. The data set is classed as ADME, organism-based. As to conditions: in vivo. The method in brief:
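Mice (8–10 weeks, 25–35 g) received 200 μg of each of two inhibitors together by ip injection in DMSO/Tween-80/PEG400 formulation. Blood taken at 6 h, diluted with equal volume of water, extracted with ethyl acetate, LC/MS against standards. SE, 3 mice.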

Data set [4] relates to Kidney. As to the kind of experiment: Drug uptake in mouse kidney at 400 ug, ip administered as bolus dose. In kind it is ADME, organism-based. As to conditions: in vivo, read-out: Drug uptake.
In data set [5] the test system is Mus musculus. As to the kind of experiment: Antidiuretic activity in mouse assessed as reduction in urine osmolality at 400 ug, ip administered 1 hr followed by dDAVP administration (reference value: >3 Osm/kg). In kind it is functional.
The species named for data set [6] is Homo sapiens. As to the kind of experiment: Inhibition of UT-B-mediated urea transport in human erythrocytes incubated for 10 mins prior to urea addition by Stopped-flow light scattering assay. In kind it is cell-based. The method in brief: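 Human venous blood in heparin, kept at 4 °C and used within 48 h, diluted in PBS to ~0.5% hematocrit. Inhibitor for 10 min, then mixed 1:1 in stopped-flow to impose a 100 mM inward urea gradient. Cell swelling followed as 90° scattered light at 530 nm. Urea permeability and % inhibition computed.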

A short description of data set [7]: Drug excretion in mouse urine at 400 ug, ip administered as bolus dose. In kind it is ADME, organism-based. Particulars: in vivo.

The half-life is the time needed for the level to fall by half in the phase considered. Read a low half-life as fast loss. Regarding `CCc1ccc(S(=O)(=O)c2nnn3c2nc(NCc2cccs2)c2sccc23)cc1`, the remaining at 0.5 h, 5 µM in data set [1] was under 5%. In addition, the half-life at 5 µM in data set [2] was 2.8 min. The Drug uptake result in data set [3] is recorded as “Active”.
`COc1ccc(CNc2nc3c(S(=O)(=O)c4ccc(C(C)C)cc4)nnn3c3ccsc23)cc1`: the remaining at 0.5 h, 5 µM in data set [1] came to 7%.
Consider `COc1ccc(S(=O)(=O)c2nnn3c2nc(NCc2cccs2)c2sccc23)cc1`, for which, in data set [1], the remaining at 0.5 h, 5 µM turned out to be 6%.
Turning to `CC(C)c1ccc(S(=O)(=O)c2nnn3c2nc(NCc2cccc4ccccc24)c2sccc23)cc1`, the remaining at 0.5 h, 5 µM in data set [1] was found to be 45%.
For the compound `CC(C)c1ccc(S(=O)(=O)c2nnn3c2nc(NCc2cccs2)c2sccc23)cc1`, in data set [1], the remaining at 0.5 h, 5 µM is under 5%.
With `O=S(=O)(c1ccc(OC(F)(F)F)cc1)c1nnn2c1nc(NCc1cccs1)c1sccc12`, in data set [1], the remaining at 0.5 h, 5 µM turned out to be 95%.
Consider `O=S(=O)(c1ccc(Br)cc1)c1nnn2c1nc(NCc1cccs1)c1sccc12`, for which the remaining at 0.5 h, 5 µM in data set [1] was determined as 60%.
With `CC(F)(F)c1ccc(S(=O)(=O)c2nnn3c2nc(NCc2cccs2)c2sccc23)cc1`, the remaining at 0.5 h, 5 µM in data set [1] turned out to be 96%. In data set [2], this compound came in with a half-life at 5 µM of 120 min. In addition, the concentration in data set [4] is over 1000 nM. In data set [3], the Drug uptake result was “Active”. Besides, in data set [5], the Activity is reported as 0.5 Osm/kg. For the same compound, in data set [6], the inhibition entry is “Dose-dependent effect”. Further, the Drug excretion in data set [7] was over 1 µM.
In the case of `O=S(=O)(c1cccs1)c1nnn2c1nc(NCc1cccs1)c1sccc12`, in data set [1], the remaining at 0.5 h, 5 µM was under 5%.
On the same count and under the same terms, with `O=S(=O)(c1ccc(C(F)(F)F)cc1)c1nnn2c1nc(NCc1cccs1)c1sccc12` the figure was 99%; with `O=S(=O)(c1ccc(F)cc1)c1nnn2c1nc(NCc1cccs1)c1sccc12`, 27%; with `CC(C)c1ccc(S(=O)(=O)c2nnn3c2nc(NCc2ccco2)c2sccc23)cc1`, over 99%.
